This is a sample that favours compounds with a hit; in the whole collection about 2.6% have one here.
Ecoli rRNA inh = reduced GFP signal of wild-type E. coli, primary screen, bacterial rRNA inhibitor project, GFP/RFP fluorescence, OD600, single point | E. coli WT GFP vs humanized-ribosome RFP mutants, 24 h; hits give low values; DMSO median 0, no signal -100 | GFP signal change (wild-type ribosome), % (no concentration beside the values) | hit rate 1.6% among 350,000;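 active = significant combined selectivity score with lowered wild-type GFP, culture density cut under 30%, mutant RFP and density less affected; inactive = any of these conditions unmet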
Vif inh = HIV Vif self-association inhibitors, primary screen, imaging, HEK293T, single point. HEK293T cells, Vif self-association by quenched fluorescence, 24 h. hit rate 0.35% among 340,000. inhibition, % at 7.49 µM; in the data active = inhibition above about 50%, passing the limit was not always enough; inconclusive = no clear call, values can overlap the other calls; inactive = below about 31%
Env fusion inh = inhibitors of HIV-1 Env-driven cell-cell fusion, primary screen, HeLa-JRFL effector, CEM21 target cells, luciferase | inhibition, % at 12.3 µM | hit rate 1.1% among 360,000;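 active = mean replicate inhibition score of at least 50 and every replicate individually at or above 50; inconclusive = only one of the two criteria met; inactive = mean below 50 and not all replicates reaching 50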;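 note: 0% = plate neutral controls and 100% = maraviroc near 300 nM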
S100A4 MyoIIA = inhibitors of S100A4-myosin IIA peptide binding, primary screen, biochemical, fluorescence polarization, TAMRA-MyoIIA peptide. hit rate 0.14% among 360,000. AID 652163, 2013. inhibition, % at 10.7 µM. Protein S100-A4 (Homo sapiens), P26447;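 active = mean inhibition of at least 70% across replicates, with every replicate also reaching that level; inconclusive = mean inhibition reaches 70% but some replicates fall short; inactive = mean inhibition below 70%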
Target sequence (P26447 whole entry, looked up): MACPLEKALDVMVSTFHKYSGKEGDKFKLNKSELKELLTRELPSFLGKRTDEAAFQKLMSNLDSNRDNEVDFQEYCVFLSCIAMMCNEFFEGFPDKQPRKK
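Compound dosing: one dose per compound; test system: human S100A4 monomer with TAMRA-labelled myosin IIA peptide; probe or stimulus: TAMRA-labelled myosin IIA heavy-chain peptide probe, 5 nM; medium: HEPES buffer with Ca2+, pH 7.2; schedule: 5 min incubation before reading; benchmarks: neutral control DMSO, positive control TFP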
miR122 inh = miR-122 Renilla sensor signal increase in Huh7, primary screen, miR-122 inhibitor project, cell-based, single point, plate reader; Huh7 miR-122 Renilla luciferase sensor, 48 h; neutral wells = 0, positive control = 100; activation (reporter increase), % at 12.5 µM; hit rate 0.3% among 340,000; AID 602342, 2012;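 active = mean replicate activation score at least 90 and every replicate individually at or above 90; inconclusive = only one of the two criteria met; inactive = neither criterion met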;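 note: higher luciferase means less miR-122 activity so hits act as miR-122 inhibitors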
FN deposit inh = inhibitors of fibronectin matrix deposition, primary screen, AH1F cells, Alexa488-fibronectin fluorescence, plate reader; AH1F fibroblasts, overnight; inhibition, % at 12.6 µM; hit rate 0.086% among 350,000; AID 743247, 2014;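 active = mean inhibition across replicates of 30% or more, regardless of how many single replicates reach that level; inconclusive = mean under 30% yet at least half of replicates reach 30%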;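 note: positive control wells lacked labelled fibronectin entirely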
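Assay system: AH1F fibroblast monolayer, labelled fibronectin deposition. Amount: 10000 cells per well. Also added: labelled fibronectin 24 nM. Compound: single-point pinned compound. Incubation: cell attachment 1 h, compound and FN exposure overnight. Detection: fluorescence after three HBSS washes, excitation 485 nm, emission 525 nm. Read-out: inhibition of fibronectin deposition signal.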
An asterisk follows results filed as active; ? = inconclusive; nt = not tested or not shown; [ ] = dose if it differs, or a comment.

SMILES | Ecoli rRNA inh | Vif inh | Env fusion inh | S100A4 MyoIIA | miR122 inh | FN deposit inh
C[C@@H]1CCCCO[C@@H](CN(C)CC2CCCCC2)[C@@H](C)CN([C@H](C)CO)C(=O)c2cc(NC(=O)CCC(F)(F)F)ccc2O1 | 1.3 | nt | -1.4[16.7 µM] | nt | 103.8*[16.7 µM] | nt
COc1ccc(Cn2nnnc2C(c2cc3cc(C)ccc3[nH]c2=O)N2CCOCC2)cc1 (stereo not given) | nt | -7.8 | 66.9* | nt | -5.2 | nt
O=C(O)c1ccc(N/N=C/c2cn(Cc3ccccc3F)c3ccccc23)cc1 | -34.8* | -13.2 | -98.3 | -8.4 | 22.6 | 2.9
Cc1cccc(S(=O)(=O)N2[C@@H]3c4cccc(=O)n4C[C@H]2[C@H](CO)[C@H]3C(=O)NC2CCC2)c1 | -0.2 | nt | nt | 2.6 | 1.2[16.7 µM] | nt
O=C(CSc1ccccc1)N/N=C/c1ccccc1O | -18.6* | -3.0 | 5.6 | -4.3 | nt | -11.5
Cc1ccc(-c2csc3ncnc(OCC(=O)NC(=O)NCc4ccco4)c23)cc1 | -29.0* | nt | nt | -7.6 | 3.4 | nt
CCCOc1ccc(Br)cc1CSC(=N)N | -13.2 | -1.8 | 61.7* | 5.7 | nt | -6.0
Cc1cccc(S(=O)(=O)N[C@H]2CC[C@H](CCNC(=O)c3cnccn3)O[C@H]2CO)c1 | -0.7 | nt | -11.0[16.7 µM] | 10.7 | nt | -4.1
CCC(=O)N1CC(=O)N2[C@H](CO)[C@@H](c3ccc(-c4ccccc4C)cc3)[C@H]2C1 | -2.1 | nt | nt | 13.9 | nt | nt
CNC[C@H]1Oc2c(NC(=O)Nc3ccc4c(c3)OCO4)cccc2C(=O)N([C@@H](C)CO)C[C@H]1C | 5.7 | nt | 3.1[16.7 µM] | 4.7 | -1.2[16.7 µM] | 6.6
CN1C(=O)c2cc(NC(=O)NC3CCCC3)ccc2OC[C@H]2O[C@@H](CC(=O)O)CC[C@H]21 | -0.7 | nt | nt | -5.7 | 137.5*[16.7 µM] | 1.6
Cc1cc(NC(=O)CS(=O)(=O)c2cn(Cc3cccc(F)c3)c3ccccc23)no1 | nt | -3.9 | 73.2* | nt | 6.9 | 5.0
CCn1c(SCC(=O)N2CCN(c3ccccc3)CC2)nnc1-c1c[nH]c2ccccc12 | -6.3 | -5.5 | 65.1* | -3.0 | -3.6 | 10.9
CC(=O)c1cccc(Nc2c3c(nc4ccccc24)CCC3)c1 | -18.6 | -9.9 | -72.5 | 5.4 | nt | 20.2
COC(=O)c1ccc(/C=C/c2c(-c3ccc(OC)cc3)oc3ccccc23)cc1 | 8.6 | -0.4 | 8.0 | -5.6 | 3.5 | -0.6
COc1ccc(NC(=O)Nc2ccc3c(c2)CC(=O)N([C@H](C)CO)C[C@@H](C)[C@@H](CN(C)S(C)(=O)=O)O3)cc1 | 5.6 | nt | -18.0[16.7 µM] | 3.2 | 9.0[16.7 µM] | nt
Cc1cccc(NC(=O)CC2C(=O)NCCN2C(=O)Nc2ccc(Cl)cc2)c1 (stereo not given) | -31.7* | 8.0 | 11.3 | -7.0 | -2.7 | nt
C[C@@H]1CN([C@H](C)CO)C(=O)Cc2cc(NC(=O)NC3CCCCC3)ccc2O[C@@H]1CN(C)CC1CCCCC1 | -1.2 | nt | 10.7[16.7 µM] | 3.7 | -11.2[16.7 µM] | -0.4
COc1ccc2c3c([nH]c2c1)[C@@H](CO)N(S(C)(=O)=O)CC31CN(C(=O)Nc2ccccc2)C1 | 0.8 | nt | nt | -4.6 | nt | nt
CCN(CC)c1ccc(S(=O)(=O)Nc2cc(Cl)ccc2Cl)cc1NC(=S)NC(=O)C1CCCC1 | 10.2 | 31.8 | 31.8 | -4.9 | 284.6* | nt
O=C(/C=C/[C@H]1O[C@@H](n2cnc3c(NC(=O)c4ccccc4)ncnc32)[C@H](O)[C@@H]1O)NCc1cccc2ccccc12 | -29.1* | nt | 6.2 | -6.2 | 0.1 | -0.9
COc1ccc2c3c([nH]c2c1)[C@@H](CO)N(C(=O)C1CCCC1)CC31CN(C)C1 | 1.2 | nt | nt | 3.6 | nt | nt
CCOc1ccc(C2CC(c3ccccc3C)n3nc(N)nc3N2)cc1 (stereo not given) | 4.9 | -0.5 | 64.7* | -1.3 | -7.5 | -10.4
Cc1ccc(S(=O)(=O)Nc2ccc3c(c2)CC(=O)N([C@H](C)CO)C[C@H](C)[C@H](CN(C)S(=O)(=O)c2ccccc2)O3)cc1 | 4.7 | nt | 80.2*[16.7 µM] | nt | 5.0[16.7 µM] | 3.4

Bioassay records: PubChem BioAssay, Broad Institute
